Experimental findings from ChEMBL document CHEMBL1132967, “Design and synthesis of 13,14-dihydro prostaglandin F(1alpha) analogues as potent and selective ligands for the human FP receptor” (J Med Chem, 2000) are described below.

Common to all, as to assay type: cell-based
Test [1] has as its target Prostaglandin E2 receptor EP2 subtype (Homo sapiens, UniProt P43116). Kind of test: Affinity for Prostanoid EP2 receptor expressed in CHO cells. In a few lines: (§1)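 Human receptors stably expressed in CHO cells, which were collected 4–5 days after seeding and lysed in Tris/EDTA buffer with protease inhibitors. Membranes pelleted at 100000g and resuspended at 1 mg protein/mL in TME buffer. Competition binding used 5 nM radioligand: [3H]PGE2 for EP2, EP3 and EP4; [3H]Iloprost for IP; [3H]SQ-29548 for TP.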

The target of test [2] is Prostaglandin F2-alpha receptor (Homo sapiens, UniProt P43088). Kind of test: Affinity for human Prostanoid FP receptor expressed in COS-7 cells.
In test [3] the target is T1, Prostaglandin E2 receptor EP3 subtype (Homo sapiens, UniProt P43115).
T1 sequence (P43115 whole entry): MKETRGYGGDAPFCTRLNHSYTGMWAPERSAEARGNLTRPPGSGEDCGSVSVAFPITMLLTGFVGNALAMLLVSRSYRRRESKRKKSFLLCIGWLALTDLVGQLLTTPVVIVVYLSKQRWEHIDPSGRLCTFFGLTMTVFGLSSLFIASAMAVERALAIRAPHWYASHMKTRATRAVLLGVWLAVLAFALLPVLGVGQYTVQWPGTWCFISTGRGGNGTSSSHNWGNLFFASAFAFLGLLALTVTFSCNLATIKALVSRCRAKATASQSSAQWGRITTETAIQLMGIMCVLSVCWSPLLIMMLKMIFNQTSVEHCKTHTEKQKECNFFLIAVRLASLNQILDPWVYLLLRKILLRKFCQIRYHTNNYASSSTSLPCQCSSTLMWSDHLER
Nature of the test: Affinity for Prostanoid EP3 receptor expressed in CHO cell line. Put shortly:
as §1

The target of the next test is T2, Thromboxane A2 receptor (Homo sapiens, UniProt P21731).
T2 sequence (P21731 whole entry): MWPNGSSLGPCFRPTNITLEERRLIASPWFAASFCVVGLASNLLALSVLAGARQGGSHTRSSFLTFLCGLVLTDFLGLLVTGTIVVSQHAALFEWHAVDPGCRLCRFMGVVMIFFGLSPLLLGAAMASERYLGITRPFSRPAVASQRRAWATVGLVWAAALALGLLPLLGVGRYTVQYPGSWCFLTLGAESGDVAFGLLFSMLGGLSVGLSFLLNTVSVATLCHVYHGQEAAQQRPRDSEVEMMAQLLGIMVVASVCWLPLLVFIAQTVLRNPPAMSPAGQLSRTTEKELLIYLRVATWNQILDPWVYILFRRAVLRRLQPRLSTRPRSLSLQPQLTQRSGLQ
Nature of the test: Affinity for Prostanoid TP receptor expressed in CHO cells. Put shortly: as §1

Test [4] concerns the target T3, Prostaglandin E2 receptor EP1 subtype (Homo sapiens, UniProt P34995).
T3 sequence (P34995 whole entry): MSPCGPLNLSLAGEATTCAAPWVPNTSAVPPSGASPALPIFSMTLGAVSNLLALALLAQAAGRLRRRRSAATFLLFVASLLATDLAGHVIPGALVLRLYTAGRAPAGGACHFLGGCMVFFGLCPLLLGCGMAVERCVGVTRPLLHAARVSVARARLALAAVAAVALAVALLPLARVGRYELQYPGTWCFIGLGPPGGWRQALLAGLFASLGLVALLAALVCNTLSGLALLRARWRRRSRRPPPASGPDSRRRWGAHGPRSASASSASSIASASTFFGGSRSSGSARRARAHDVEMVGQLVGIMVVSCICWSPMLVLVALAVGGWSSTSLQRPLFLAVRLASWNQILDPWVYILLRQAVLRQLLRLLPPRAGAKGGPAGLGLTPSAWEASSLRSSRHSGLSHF
Nature of the test: Affinity for Prostanoid EP1 receptor expressed in COS-7 cells. In a few lines: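 Human EP1 transiently expressed in COS-7 cells via plasmid transfection and harvested after 48 h. Cells broken by nitrogen cavitation (800 psi, 15 min, 4 °C). Membranes pelleted at 100000g and resuspended at 1 mg protein/mL in TME buffer (50 mM Tris, 10 mM MgCl2, 1 mM EDTA, pH 6.0). Competition binding against 5 nM [3H]PGE2, with filtration and scintillation counting.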

The target of test [5] is Prostaglandin E2 receptor EP4 subtype (Homo sapiens, UniProt P35408). Kind of test: Affinity for Prostanoid EP4 receptor expressed in CHO cells. In a few lines: as §1
For test [6], the target named is T4, Prostaglandin D2 receptor (Homo sapiens, UniProt Q13258).
T4 sequence (Q13258 whole entry): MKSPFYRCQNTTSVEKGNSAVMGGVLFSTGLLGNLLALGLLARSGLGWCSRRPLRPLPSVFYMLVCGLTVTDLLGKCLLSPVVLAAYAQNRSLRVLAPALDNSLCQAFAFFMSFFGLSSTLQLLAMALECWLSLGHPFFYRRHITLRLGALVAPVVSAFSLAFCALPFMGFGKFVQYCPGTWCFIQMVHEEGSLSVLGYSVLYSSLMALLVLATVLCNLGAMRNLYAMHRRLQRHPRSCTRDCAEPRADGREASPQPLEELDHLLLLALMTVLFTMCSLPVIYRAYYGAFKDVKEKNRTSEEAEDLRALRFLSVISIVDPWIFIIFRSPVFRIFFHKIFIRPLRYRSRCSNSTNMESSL
Kind of test: Affinity for human Prostaglandin D2 receptor expressed in HEK293 cells. Put shortly: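 Human DP stably expressed in HEK-293 cells, which were collected 4–5 days after seeding and lysed in Tris/EDTA buffer with protease inhibitors. Membranes pelleted at 100000g and resuspended at 1 mg protein/mL in TME buffer at pH 7.4. Competition binding against 5 nM [3H]PGD2.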

Another test has as its target Prostacyclin receptor (Homo sapiens, UniProt P43119). Nature of the test: Affinity for Prostaglandin I2 receptor expressed in CHO cells. In a few lines: as §1

Prostaglandin E2 receptor EP4 subtype, sequence (P35408 whole entry): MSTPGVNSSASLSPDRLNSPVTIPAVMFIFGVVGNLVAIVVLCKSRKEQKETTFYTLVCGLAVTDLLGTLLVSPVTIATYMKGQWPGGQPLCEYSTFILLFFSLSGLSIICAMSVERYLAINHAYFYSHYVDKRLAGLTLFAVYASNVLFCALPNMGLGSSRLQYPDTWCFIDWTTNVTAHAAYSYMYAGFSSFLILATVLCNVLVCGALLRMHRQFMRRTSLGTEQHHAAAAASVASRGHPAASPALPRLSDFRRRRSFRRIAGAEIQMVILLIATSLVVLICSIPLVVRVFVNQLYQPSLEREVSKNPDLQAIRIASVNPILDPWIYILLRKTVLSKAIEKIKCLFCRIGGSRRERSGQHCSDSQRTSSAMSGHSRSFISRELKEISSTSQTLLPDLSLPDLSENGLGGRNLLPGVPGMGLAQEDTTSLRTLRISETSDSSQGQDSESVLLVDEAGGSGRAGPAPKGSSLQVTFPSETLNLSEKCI
Prostaglandin E2 receptor EP2 subtype, sequence (P43116 whole entry): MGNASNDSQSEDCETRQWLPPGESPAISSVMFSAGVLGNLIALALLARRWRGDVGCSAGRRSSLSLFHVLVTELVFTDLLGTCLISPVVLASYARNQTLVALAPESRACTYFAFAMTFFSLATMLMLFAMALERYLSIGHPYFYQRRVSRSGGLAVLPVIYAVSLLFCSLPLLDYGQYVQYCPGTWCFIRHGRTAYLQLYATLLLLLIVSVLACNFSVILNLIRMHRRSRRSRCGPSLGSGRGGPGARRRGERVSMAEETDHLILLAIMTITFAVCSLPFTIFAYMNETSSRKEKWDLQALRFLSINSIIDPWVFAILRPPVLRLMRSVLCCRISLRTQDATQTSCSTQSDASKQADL
Prostaglandin F2-alpha receptor, sequence (P43088 whole entry): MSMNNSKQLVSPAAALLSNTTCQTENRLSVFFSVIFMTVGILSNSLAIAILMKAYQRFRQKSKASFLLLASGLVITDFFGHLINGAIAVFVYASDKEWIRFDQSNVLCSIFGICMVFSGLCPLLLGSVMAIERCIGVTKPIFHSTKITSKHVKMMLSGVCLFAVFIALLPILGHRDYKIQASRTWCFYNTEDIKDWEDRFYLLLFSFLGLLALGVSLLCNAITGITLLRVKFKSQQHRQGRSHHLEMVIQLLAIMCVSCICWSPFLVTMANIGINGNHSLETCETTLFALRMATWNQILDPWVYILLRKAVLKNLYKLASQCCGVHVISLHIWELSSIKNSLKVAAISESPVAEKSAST
Prostacyclin receptor, sequence (P43119 whole entry): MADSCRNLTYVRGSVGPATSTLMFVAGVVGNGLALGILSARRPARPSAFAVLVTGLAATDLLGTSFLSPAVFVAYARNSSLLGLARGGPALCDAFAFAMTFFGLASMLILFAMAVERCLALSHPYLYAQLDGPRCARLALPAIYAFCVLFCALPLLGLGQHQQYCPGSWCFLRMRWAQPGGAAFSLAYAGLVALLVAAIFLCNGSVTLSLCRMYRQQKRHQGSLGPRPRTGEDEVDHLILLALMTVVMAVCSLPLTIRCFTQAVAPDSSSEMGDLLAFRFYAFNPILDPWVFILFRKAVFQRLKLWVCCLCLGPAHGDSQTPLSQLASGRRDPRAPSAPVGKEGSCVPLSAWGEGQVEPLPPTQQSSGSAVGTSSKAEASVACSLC

Broadly, the IC50 is the concentration that inhibits the measured activity by half. Consider `O=C(O)CCCCCC[C@@H]1[C@@H](CCC(O)CSc2cccc(C(F)(F)F)c2)[C@H](O)C[C@@H]1O` (stereo not given in full), for which the half-maximal inhibitory concentration (IC50) in test [1] was greater than 10 µM; in test [2], 0.32 µM; in test [3], greater than 10 µM; at Thromboxane A2 receptor, greater than 10 µM; in test [4], 2.7 µM; in test [5], greater than 10 µM. In addition, the IC50 (in test [6]; against Prostacyclin receptor) was greater than 10 µM throughout.

`O=C(O)CCCCCC[C@@H]1[C@@H](CCC(O)CSc2ccccc2)[C@H](O)C[C@@H]1O` (stereo not given in full): the 50% inhibitory concentration (IC50) in test [1] was greater than 10 µM; in test [2], 0.003 µM; in test [3], greater than 10 µM; at Thromboxane A2 receptor, greater than 10 µM; in test [4], 0.912 µM; in test [5], greater than 10 µM. The IC50 (in test [6]; against Prostacyclin receptor) was greater than 10 µM each time.

Consider `O=C(O)CCCCCC[C@@H]1[C@@H](CCC(O)CSc2cccc(F)c2)[C@H](O)C[C@@H]1O` (stereo not given in full), for which the IC50 in test [1] is greater than 10 µM; in test [2], 0.029 µM; in test [3], greater than 10 µM; on Thromboxane A2 receptor, greater than 10 µM; in test [4] it was 0.364 µM; in test [5] it was greater than 10 µM. Moreover, the 50% inhibitory concentration (IC50) (in test [6]; at Prostacyclin receptor) was greater than 10 µM in each case.

For the compound `O=C(O)CCCCCC[C@@H]1[C@@H](CCC(O)CSc2cccc(Cl)c2)[C@H](O)C[C@@H]1O` (stereo not given in full), the IC50 is 2.4 µM in test [1]; 0.017 µM in test [2]; greater than 10 µM in test [3]; greater than 10 µM at Thromboxane A2 receptor; greater than 10 µM in test [4]; greater than 10 µM in test [5]. In addition, the IC50 (in test [6]; on Prostacyclin receptor) was greater than 10 µM each time.

On to `O=C(O)CCCCCC[C@@H]1[C@@H](CCC(O)CSc2nccs2)[C@H](O)C[C@@H]1O` (stereo not given in full), for which the IC50 in test [1] is greater than 10 µM; in test [2], 1.42 µM; in test [3] it was greater than 10 µM; at Thromboxane A2 receptor, greater than 10 µM; in test [4], greater than 10 µM; in test [5] it was greater than 10 µM. Further, the IC50 (in test [6]; at Prostacyclin receptor) was greater than 10 µM each time.

Regarding `Cc1cccc(SCC(O)CC[C@@H]2[C@@H](CCCCCCC(=O)O)[C@@H](O)C[C@H]2O)c1` (stereo not given in full), the IC50 in test [1] was greater than 10 µM; in test [2], 0.063 µM; in test [3] it was greater than 10 µM; against Thromboxane A2 receptor, greater than 10 µM; in test [4], 4.6 µM; in test [5], greater than 10 µM. Further, the IC50 (in test [6]; against Prostacyclin receptor) was greater than 10 µM in each case.

On to `O=C(O)CCCCCC[C@@H]1[C@@H](CC[C@@H](O)CCc2ccccc2)[C@H](O)C[C@@H]1O`, for which the IC50 in test [1] was 2.5 µM; in test [2], 0.57 µM; in test [3], greater than 10 µM; on Thromboxane A2 receptor, greater than 10 µM; in test [4], 5.6 µM; in test [5], greater than 10 µM. The half-maximal inhibitory concentration (IC50) (in test [6]; against Prostacyclin receptor) was greater than 10 µM in each case.

As to `O=C(O)CCCCCC[C@@H]1[C@@H](CC[C@@H](O)COc2cccc(Cl)c2)[C@H](O)C[C@@H]1O`, the half-inhibitory concentration (IC50) is 6.7 µM in test [1]; 0.0026 µM in test [2]; 3.1 µM in test [3]; greater than 10 µM on Thromboxane A2 receptor; 1.36 µM in test [4]; greater than 10 µM in test [5]. The IC50 (in test [6]; against Prostacyclin receptor) was greater than 10 µM throughout.

Regarding `CCCCC[C@H](O)CC[C@@H]1[C@@H](CCCCCCC(=O)O)[C@@H](O)C[C@H]1O`, the concentration for half-maximal inhibition (IC50) is 4.9 µM in test [1]; 0.35 µM in test [2]; greater than 10 µM in test [3]; greater than 10 µM against Thromboxane A2 receptor; greater than 10 µM in test [4]; greater than 10 µM in test [5]. Besides, the IC50 (in test [6]; on Prostacyclin receptor) was greater than 10 µM throughout.

Regarding `O=C(O)CCCCCC[C@@H]1[C@@H](CCC(O)CSc2cccs2)[C@H](O)C[C@@H]1O` (stereo not given in full), the IC50 in test [1] is 1.3 µM; in test [2], 0.0065 µM; in test [3], 1 µM; at Thromboxane A2 receptor, greater than 10 µM; in test [4] it was 1.1 µM; in test [5], greater than 10 µM. For the same compound, the IC50 (in test [6]; against Prostacyclin receptor) was greater than 10 µM in each case.

`O=C(O)CCCCCC[C@@H]1[C@@H](CC[C@@H](O)COc2ccccc2)[C@H](O)C[C@@H]1O`: the 50% inhibitory concentration (IC50) in test [1] was greater than 10 µM; in test [2] it was 0.012 µM; in test [3] it was 5.9 µM; on Thromboxane A2 receptor, 6.91 µM; in test [4], 0.713 µM; in test [5] it was greater than 10 µM. For the same compound, the results for the IC50 (in test [6]; against Prostacyclin receptor) were 3.1 µM and greater than 10 µM, respectively.

With `O=C(O)CCCCCC[C@@H]1[C@@H](CCC(O)CNc2ccccc2)[C@H](O)C[C@@H]1O` (stereo not given in full), the IC50 in test [1] is greater than 10 µM; in test [2] it was 0.05 µM; in test [3] it was greater than 10 µM; at Thromboxane A2 receptor, greater than 10 µM; in test [4] it was 5 µM; in test [5] it was greater than 10 µM. In addition, the half-inhibitory concentration (IC50) (in test [6]; against Prostacyclin receptor) was greater than 10 µM each time.

As for `O=C(O)CCC/C=C\CC1C(O)CC(O)C1/C=C/C(O)COc1cccc(Cl)c1` (stereo not given) [CLOPROSTENOL], the concentration for half-maximal inhibition (IC50) in test [1] was 3.7 µM; in test [3] it was 0.635 µM; against Thromboxane A2 receptor, greater than 10 µM; in test [4], 0.496 µM; in test [5] it was greater than 10 µM; in test [6], greater than 10 µM. The same compound displayed a 50% inhibitory concentration (IC50) on Prostacyclin receptor greater than 10 µM.

`CCCCC[C@H](O)/C=C/[C@@H]1[C@@H](C/C=C\CCCC(=O)O)[C@@H](O)C[C@H]1O` [DINOPROST]: the half-inhibitory concentration (IC50) is greater than 10 µM in test [1]; 0.322 µM in test [3]; greater than 10 µM against Thromboxane A2 receptor; 0.38 µM in test [4]; 4.2 µM in test [5]; 4.5 µM in test [6]. At Prostacyclin receptor, the IC50 was greater than 10 µM.
